Reference: ChEMBL document CHEMBL4396878, “Mechanisms of Specific versus Nonspecific Interactions of Aggregation-Prone Inhibitors and Attenuators” (J Med Chem, 2019)
Activity calls are given as the source filed them. The calls are words filed in the database; no cut-off is given here.

Tests used:
[1] = target: T1, Rap guanine nucleotide exchange factor 3 (Homo sapiens) (UniProt O95398); assay: Binding affinity to human EPAC1 cAMP binding domain (149 to 318 residues) at 400 uM in presence of 0.1% triton X-100 by [15N-1H]HSQC spectroscopic analysis
T1 sequence (whole entry): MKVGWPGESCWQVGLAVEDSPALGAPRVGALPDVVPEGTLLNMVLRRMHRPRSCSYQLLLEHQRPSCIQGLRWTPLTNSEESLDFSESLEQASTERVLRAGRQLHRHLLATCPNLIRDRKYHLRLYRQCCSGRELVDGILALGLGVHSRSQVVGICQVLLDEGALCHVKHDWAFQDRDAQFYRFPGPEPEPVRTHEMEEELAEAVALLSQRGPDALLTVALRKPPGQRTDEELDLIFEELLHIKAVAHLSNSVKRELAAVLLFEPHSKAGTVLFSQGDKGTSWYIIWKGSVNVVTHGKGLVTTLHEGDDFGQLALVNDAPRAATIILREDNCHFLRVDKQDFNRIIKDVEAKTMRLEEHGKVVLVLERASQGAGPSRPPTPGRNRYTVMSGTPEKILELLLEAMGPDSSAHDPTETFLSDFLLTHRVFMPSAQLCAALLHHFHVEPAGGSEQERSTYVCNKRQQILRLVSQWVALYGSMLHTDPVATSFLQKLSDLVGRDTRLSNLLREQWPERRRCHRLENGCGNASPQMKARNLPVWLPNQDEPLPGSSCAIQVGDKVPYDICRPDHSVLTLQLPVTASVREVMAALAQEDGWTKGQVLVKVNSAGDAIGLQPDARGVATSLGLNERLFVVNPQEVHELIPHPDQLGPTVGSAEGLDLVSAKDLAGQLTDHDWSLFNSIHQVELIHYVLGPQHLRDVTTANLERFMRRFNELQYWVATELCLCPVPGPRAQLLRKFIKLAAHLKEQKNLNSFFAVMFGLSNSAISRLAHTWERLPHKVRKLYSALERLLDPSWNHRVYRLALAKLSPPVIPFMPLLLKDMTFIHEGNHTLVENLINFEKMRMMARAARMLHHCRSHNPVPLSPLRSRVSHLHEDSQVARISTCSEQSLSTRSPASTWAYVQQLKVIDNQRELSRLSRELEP

[2] = Binding affinity to Triton-X 100 assessed as aggregate formation at 1:1 ratio of Triton-X 100 to compound by dynamic light scattering analysis
Procedure, shortened: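 Dynamic light scattering in NMR buffer, samples filtered through 0.22 μm and centrifuged 5 min at 13 500 rpm before measurement. Autocorrelation accumulated 150 s at a 173° scattering angle, in replicates of 3–5, with water viscosity used in analysis; intensity or volume size distributions reported.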

[3] = target: T2, Rap guanine nucleotide exchange factor 3 (Homo sapiens, UniProt O95398); assay: Binding affinity to human EPAC1 cAMP binding domain (149 to 318 residues) using monomeric form of compound by [15N-1H]HSQC spectroscopic analysis
T2 sequence (O95398 whole entry): T1 sequence (whole entry)

Compound: CC(C)(C)c1cc(C(=O)/C(C#N)=N/Nc2cccc(Cl)c2)no1
- Activity [1]: Active
- Activity [2]: inactive
- Kd [3]: 20 µM
